From ChEMBL document CHEMBL3112403, “Design, synthesis and evaluation of second generation MurF inhibitors based on a cyanothiophene scaffold” (Eur J Med Chem, 2014)
Active and inactive are the calls of the source. The rule behind the calls is not given here.

Tests used:
Staphylococcus aureus [1] = experiment: Antibacterial activity against Staphylococcus aureus SH1000 assessed as decrease in membrane integrity at 4 times MIC by BacLight assay; format: functional, organism-based
Outline: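 Membrane damage was measured with the BacLight assay in cells exposed to compound at 4 × MIC and compared with a drug-free control.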

Escherichia coli [2] = experiment: Inhibition of […] MurF ligase using D-Ala-D-Ala as substrate assessed as residual activity at 100 uM after 15 mins by malachite green assay
Outline: (§1)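 After 15 min at 37 °C, Biomol reagent was added and phosphate read at 650 nm, in duplicate. RA was taken relative to a 5% DMSO control. IC50 was taken as the concentration giving 50% RA, from seven concentrations.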

[3] = target: T1, UDP-N-acetylmuramoyl-tripeptide--D-alanyl-D-alanine ligase (Streptococcus pneumoniae) (UniProt Q9ZHC3); experiment: Inhibition of Streptococcus pneumoniae MurF ligase using D-Ala-D-Ala as substrate assessed as residual activity at 100 uM after 15 mins by malachite green assay
T1 sequence (whole entry): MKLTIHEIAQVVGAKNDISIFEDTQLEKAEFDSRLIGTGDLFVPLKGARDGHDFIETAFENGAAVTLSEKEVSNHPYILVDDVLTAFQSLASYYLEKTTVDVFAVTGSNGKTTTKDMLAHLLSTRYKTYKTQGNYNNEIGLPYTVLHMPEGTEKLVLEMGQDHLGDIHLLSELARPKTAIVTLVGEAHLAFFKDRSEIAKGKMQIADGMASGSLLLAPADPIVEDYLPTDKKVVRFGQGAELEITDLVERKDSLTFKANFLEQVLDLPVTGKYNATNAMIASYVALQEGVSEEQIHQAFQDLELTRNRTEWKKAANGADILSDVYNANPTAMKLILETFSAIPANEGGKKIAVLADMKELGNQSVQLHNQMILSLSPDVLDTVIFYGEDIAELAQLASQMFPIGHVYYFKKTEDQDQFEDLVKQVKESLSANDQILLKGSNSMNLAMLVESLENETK
Outline: (§2)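 Purified S. pneumoniae MurF in 50 mM Hepes pH 8.0 with 50 mM MgCl2, 0.005% Triton X-114, 100 µM D-Ala-D-Ala, 50 µM UMtri-L-Lys and 250 µM ATP, with 5% DMSO final. After 15 min at 37 °C, Biomol reagent was added and absorbance read at 650 nm, in duplicate. RA was taken against a 5% DMSO control. IC50 was the 50% RA point from seven concentrations.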

Escherichia coli [4] = experiment: Antibacterial activity against Escherichia coli SM1411 harboring acrAB deletion mutant assessed as growth inhibition by broth microdilution method; format: functional
Outline: (§3)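 MIC by broth microdilution in Mueller-Hinton broth following CLSI guidelines. ES100 is the tolC derivative of AB734, and SM1411 is the acrAB derivative of 1411; both are efflux-deficient E. coli strains. Growth inhibition was read as the minimum inhibitory concentration.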

[5] = Inhibition of Escherichia coli MurF ligase using D-Ala-D-Ala as substrate after 15 mins by malachite green assay; outline: as §1
Escherichia coli [6] = experiment: Antibacterial activity against Escherichia coli AB734 assessed as growth inhibition by broth microdilution method; format: functional
Outline: (§4)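 MICs by broth microdilution in Mueller-Hinton broth following CLSI guidelines.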

[7] = target: T2, UDP-N-acetylmuramoyl-tripeptide--D-alanyl-D-alanine ligase (Streptococcus pneumoniae, UniProt Q9ZHC3); experiment: Inhibition of Streptococcus pneumoniae MurF ligase using D-Ala-D-Ala as substrate after 15 mins by malachite green assay; outline: as §2
T2 sequence (Q9ZHC3 whole entry): T1 sequence (whole entry)

Escherichia coli [8] = experiment: Antibacterial activity against Escherichia coli ES100 harboring tolC deletion mutant assessed as growth inhibition by broth microdilution method; format: functional; outline: as §3
Escherichia coli [9] = experiment: Antibacterial activity against Escherichia coli 1411 assessed as growth inhibition by broth microdilution method in presence of polymyxin B nonapeptide; format: functional
Outline: (§5)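 Broth microdilution MIC in Mueller-Hinton broth per CLSI, run with 4 µg/mL polymyxin B nonapeptide to permeabilize the outer membrane.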

Staphylococcus aureus [10] = experiment: Antibacterial activity against Staphylococcus aureus SH1000 assessed as growth inhibition by broth microdilution method; format: functional; outline: as §4
Escherichia coli [11] = experiment: Antibacterial activity against Escherichia coli 1411 assessed as growth inhibition by broth microdilution method; format: functional; outline: as §4
Escherichia coli [12] = experiment: Antibacterial activity against Escherichia coli AB734 assessed as growth inhibition by broth microdilution method in presence of polymyxin B nonapeptide; format: functional; outline: as §5
Escherichia coli [13] = experiment: Inhibition of […] MurF ligase using D-Ala-D-Ala as substrate assessed as residual activity at 250 uM after 15 mins by malachite green assay; outline: as §1
[14] = target: T1, UDP-N-acetylmuramoyl-tripeptide--D-alanyl-D-alanine ligase (Streptococcus pneumoniae); experiment: Inhibition of Streptococcus pneumoniae MurF ligase using D-Ala-D-Ala as substrate assessed as residual activity at 250 uM after 15 mins by malachite green assay; outline: as §2

Activity (Escherichia coli [2]) [%]	Activity [3] [%]	SMILES	Activity (Staphylococcus aureus [1])	MIC (Escherichia coli [4]) [µg/mL]	IC50 [5] [µM]	MIC (Escherichia coli [6]) [µg/mL]	IC50 [7] [µM]	MIC (Escherichia coli [8]) [µg/mL]	MIC (Escherichia coli [9]) [µg/mL]	MIC (Staphylococcus aureus [10]) [µg/mL]	MIC (Escherichia coli [11]) [µg/mL]	MIC (Escherichia coli [12]) [µg/mL]	Activity (Escherichia coli [13]) [%]	Activity [14] [%]
		N#Cc1c(NC(=O)c2cc(OCCNC(=N)N)ccc2Cl)sc2c1CCC(c1ccc(O)cc1)C2 (stereo unspecified)	inactive											
93	98	N#Cc1c(NC(=O)c2cccc(OCCN)c2)sc2c1CCCC2												
		Cl.N#Cc1c(NC(=O)c2cc(OCCNC(=N)N)ccc2Cl)sc2c1CCN(Cc1ccccc1)C2	inactive	32	57	32	55	8	16	8	32	16		
97	102	N#Cc1ccc(COc2ccc(Cl)c(C(=O)Nc3sc4c(c3C#N)CCCC4)c2)cc1												
99	81	N#Cc1c(NC(=O)c2cccc(OCC3CCCC3)c2)sc2c1CCCC2												
		N#Cc1c(NC(=O)c2cc(OCCNC(=O)C(F)(F)F)ccc2Cl)sc2c1CCN(Cc1cccc(O)c1)C2		> 256		> 256		> 256	> 256	> 256	> 256	> 256	56	71
		COc1ccc(CN2CCc3c(sc(NC(=O)c4cc(OCCN)ccc4Cl)c3C#N)C2)cc1	inactive	64	73	128	125	32	64	128	128	64		
97	102	N#Cc1c(NC(=O)c2cccc(OCc3ccc(Cl)cc3)c2)sc2c1CCCC2												
82	81	N#Cc1c(NC(=O)c2cc(OCc3ccccc3)ccc2Cl)sc2c1CCCC2												
85	89	N#Cc1c(NC(=O)c2cccc(OCn3cccn3)c2)sc2c1CCCC2												
		COC(=O)c1ccc(CN2CCc3c(sc(NC(=O)c4cc(OCCNC(=N)N)ccc4Cl)c3C#N)C2)cc1.Cl	inactive	16	80	64	37	8	32	8	64	32		
		Cl.N#Cc1ccc(CN2CCc3c(sc(NC(=O)c4cc(OCCNC(=N)N)ccc4Cl)c3C#N)C2)cc1	inactive	16	66	256	61	16	32	16	128	32		
		N#Cc1c(NC(=O)c2cc(OCCN)ccc2Cl)sc2c1CCNC2		> 256		> 256		> 256	> 256	> 256	> 256	> 256	65	85
